Compounds with a hit are over-represented: about 3.4% of the library has one in this group of screens.
TRPML3 ag: human mucolipin-3 channel agonism; Q8TDD5; 220,000 tested, 0.29% active; activation, % at 3 µM; HEK293 TRPML3-YFP, Fluo-8 calcium fluorescence; 100% = the carbachol control signal;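 active means activation above its plate's cutoff, the mean activation of the plate's test wells plus 3 SD, cut at about 12% in these data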;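 further: 0% = DMSO only wells and 100% = carbachol wells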
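system = HEK293 cells stably carrying human TRPML3-YFP | doses = one concentration, 3 µM nominal, 0.3% DMSO | timing = dye loading 1 h 37 °C then 30 min ambient, 125 s read | detection = Fluo-8 calcium dye fluorescence, ex 470-495, em 515-575 nm | benchmarks = high control carbachol 87 µM, low control DMSO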
GPR7 antag: human neuropeptides B/W receptor 1 antagonism. P48145. GPR7-expressing cells, fluorescence antagonist assay. inhibition, % at 4.4 µM. 290,000 tested, 1.1% active. AID 1861; in the data active means inhibition above about 16%, passing the limit was not always enough;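 further: cells stimulated with the agonist NPW; 0% = agonist with vehicle and 100% = vehicle without agonist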
Target sequence (P48145 whole entry, looked up): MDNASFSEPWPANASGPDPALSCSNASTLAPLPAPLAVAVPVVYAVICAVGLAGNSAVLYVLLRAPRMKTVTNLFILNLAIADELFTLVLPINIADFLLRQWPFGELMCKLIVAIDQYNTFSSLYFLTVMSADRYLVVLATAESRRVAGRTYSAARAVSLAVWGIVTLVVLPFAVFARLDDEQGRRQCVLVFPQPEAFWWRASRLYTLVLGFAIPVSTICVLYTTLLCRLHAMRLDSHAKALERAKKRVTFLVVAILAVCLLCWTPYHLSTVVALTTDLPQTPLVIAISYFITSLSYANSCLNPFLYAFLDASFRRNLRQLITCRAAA
LANA-H2B inh: blocks KSHV LANA binding to histone H2A/H2B | AID 2629 | 320,000 tested, 0.6% active | Q9QR71 | cell-free LANA-H2A/H2B peptide, fluorescence polarization | inhibition, % (test concentration not listed); in the data active means inhibition mostly above about 10%, no sharp cut-off; inactive means mostly below about 6.7%
TAAR1 ag: agonists of human TAAR1. Q96RJ0. CHO RD-HGA16 TAAR1, Fluo-8 calcium fluorescence; vehicle wells 0%, saturating PEA agonist 100%. activation, % at 3 µM. 360,000 tested, 0.99% active;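 active means activation above the mean activation of all test compounds in the run plus 3 SD, cut at about 38% in these data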
Target sequence (Q96RJ0 whole entry, looked up): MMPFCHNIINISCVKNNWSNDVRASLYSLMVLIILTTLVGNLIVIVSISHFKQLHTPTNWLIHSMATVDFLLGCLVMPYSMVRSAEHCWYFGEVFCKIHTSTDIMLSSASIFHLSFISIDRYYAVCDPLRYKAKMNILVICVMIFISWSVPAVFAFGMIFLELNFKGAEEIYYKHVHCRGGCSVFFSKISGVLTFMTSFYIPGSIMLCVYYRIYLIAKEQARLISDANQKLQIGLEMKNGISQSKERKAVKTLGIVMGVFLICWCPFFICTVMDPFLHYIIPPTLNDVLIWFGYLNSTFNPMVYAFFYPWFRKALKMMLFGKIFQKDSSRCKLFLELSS
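Test system: RD-HGA16 (CHO) cells co-expressing Gα16 and hTAAR1 / Benchmarks: DMSO vehicle as 0%, PEA at EC100 as 100% / Repeats: no replicates (n 1) / Measure: % activation from peak over basal fluorescence ratio, DMSO-to-PEA scaled / Timing: 17-24 h plating, Fluo-8 75 min 37 °C, 30 min RT / Technique: kinetic Fluo-8 calcium fluorescence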
TAAR1 antagonist: antagonists of human TAAR1 | 360,000 tested, 1.5% active | Q96RJ0 | inhibition, % at 3 µM | AID 624466 | CHO RD-HGA16 TAAR1, Fluo-8 calcium fluorescence, antagonist;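 active means inhibition above a per-plate cutoff, the mean inhibition of test compounds on that plate plus 3 SD, cut at about 49% in these data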;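 further: 0% = DMSO plus EC80 beta-PEA response and 100% = DMSO alone without agonist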
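System: CHO RD-HGA16 cells bearing hTAAR1. Reagent: EC80 β-phenethylamine stimulus. Schedule: seeding 17-24 h prior, 75-min 37 °C, 30-min RT dye loading. Signal: Fluo-8 intracellular calcium dye fluorescence, real-time kinetic reads. Read-out: % inhibition from peak post-agonist over basal fluorescence ratio. Benchmarks: vehicle wells and EC80 agonist wells. Replicates: n of 1.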
TRPN1 ag: activates the zebrafish TRPN1 channel; HEK293 zebrafish TRPN1-YFP, Fluo-8 calcium fluorescence; 100% = response to 87 µM carbachol; activation, % at 3 µM; 220,000 tested, 0.18% active;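 active means activation above its plate's cutoff, the mean activation of test wells on that plate plus 3 SD, cut at about 19% in these data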;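 further: 0% = DMSO alone and 100% = 87 µM carbachol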
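Material – zebrafish TRPN1-YFP in HEK293 cells · Doses – 3 µM single point · Schedule – dye 1 h 37 °C plus 30 min RT · Signal – Fluo-8 calcium fluorescence, excitation 470-495 nm, emission 515-575 nm · Read-out – % activation versus carbachol response · Control set – carbachol high, DMSO low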
nonsel antag count: counter-screen for TAAR1 antagonists: nonselective antagonists; shares compounds with TAAR1 antagonist; counterscreen cell line, calcium fluorescence, antagonist mode; inhibition, % at 3 µM; 2,400 tested, 77% active; in the data active means inhibition above about 22%;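 further: CHO-Ga16 host cells stimulated with ATP at an EC80 level; 0% = agonist EC80 plus vehicle and 100% = vehicle without agonist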
TAAR1 antag conf: human TAAR1 antagonism, confirmed | shares compounds with TAAR1 antagonist | TAAR1-expressing cells, fluorescence antagonist read-out | inhibition, % at 3 µM | 2,400 tested, 40% active | AID 651785; in the data active means inhibition above about 49%;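 further: CHO-Ga16 host cells challenged with agonist PEA near its EC80; 0% = agonist at EC80 plus vehicle and 100% = vehicle with no agonist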
Ga16 nonsel ag: nonselective Ga16 agonist in TAAR1 antagonist counter-screen. Ga16-expressing cells, calcium fluorescence, agonist counterscreen. shares compounds with TAAR1 antagonist. 2,400 tested, 18% active. activation, % at 3 µM; in the data active means activation above about 12%;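 further: 0% = vehicle wells and 100% = saturating stimulus response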
TAAR1 ag count: TAAR1 agonism, antagonist counter-screen; shares compounds with TAAR1 antagonist; hTAAR1 cell line, fluorescence activation, agonist mode; activation, % at 3 µM; 2,400 tested, 2% active; AID 651955; in the data active means activation above about 37%;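 further: CHO cells stably expressing TAAR1 with calcium dye readout; 0% = DMSO vehicle and 100% = full agonist response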
* = called active by the depositor; / = not tested or not shown.

SMILES | TRPML3 ag | GPR7 antag | LANA-H2B inh | TAAR1 ag | TAAR1 antagonist | TRPN1 ag | nonsel antag count | TAAR1 antag conf | Ga16 nonsel ag | TAAR1 ag count
CC1(C)N=C(SCC(=O)Nc2ccccc2)C(c2ccc(Cl)cc2)=N1 | 1 | -1 | -6 | 8 | 54* | 1 | 20 | 22 | 7 | 2
O=C(C1CCCN(c2ncnc3c2nc2n3CCCCC2)C1)N1CCN(c2ccccc2)CC1 (stereo not given) | / | -21 | -1 | 16 | 52* | / | 23* | 36 | 10 | 18
COc1cccc(OCc2cc(C(=O)N(Cc3ccccc3)CC3CC3)no2)c1 | / | -12 | -7 | 2 | 54* | / | 28* | 40 | 9 | 17
CC(C)(C)OC(=O)C[C@H]1C/C=C\C[C@H](CC(=O)NCCO)C(=O)N[C@@H](Cc2ccccc2)COC1=O | / | / | 10 | 10 | 5 | / | / | / | / | /
C=CC[C@@H](CC(=O)NCCO)C(=O)N[C@@H](COC(=O)[C@@H](CC=C)Cc1ccc(F)cc1)Cc1c[nH]c2ccccc12 | / | / | 0 | 7 | 27 | / | / | / | / | /
CCN=C(NCC)SC1CC(=O)N(c2ccc(F)cc2)C1=O (stereo not given) | 1 | -4 | -1 | 14 | 90* | 2 | 28* | 57* | 9 | 14
O=C(Nc1cccnc1)c1ccc(COc2ccccc2Br)cc1 | / | 5 | -2 | 9 | 79* | / | 15 | 60* | 6 | 9
O=C(C(Cl)Cl)N1CCN(Cc2ccc3c(c2)OCO3)CC1 | / | -15 | 10 | 2 | 0 | / | / | / | / | /
COc1ccc(C2NC(=S)N(Cc3ccc(Cl)cc3)C(C)=C2C(C)=O)cc1 (stereo not given) | / | / | / | -1 | 3 | / | / | / | / | /
O=C(CN1C(=O)NC2(CCCCCCC2)C1=O)Nc1cccc(Br)c1 | / | / | 1 | 5 | -2 | / | / | / | / | /
N#CCc1ccc(NC(=O)c2ccc(S(=O)(=O)N3CCCC3)cc2)cc1 | / | -8 | -16 | 23 | 57* | / | 30* | 54* | 15* | 17
O=C(COC(=O)C(Cc1ccccc1)NC(=O)c1cccs1)NCc1ccccc1 (stereo not given) | / | / | -1 | 4 | 16 | / | / | / | / | /
O=C(CN1CCN(c2ccccn2)CC1)Nc1ccc([N+](=O)[O-])cc1C(=O)Nc1ccccc1F | / | 6 | -2 | 3 | 57* | / | 17 | 40 | 16* | 5
CN1c2ccccc2-c2ccccc2S1(=O)=O | / | / | / | 3 | -9 | / | / | / | / | /
C[C@@H]1ON(C)[C@H]2C[C@H]3c4cc(Br)ccc4CCN3C[C@@H]12 | / | / | / | 4 | -31 | / | / | / | / | /
O=C(c1ccco1)N(CCCN1CCOCC1)c1nc(-c2ccc(F)cc2)cs1 | -1 | 7 | -4 | 8 | 57* | 2 | 20 | 39 | 5 | 6
COc1cc(NC(=O)CSc2nnnn2C2CCCC2)cc(OC)c1 | / | 2 | -1 | 1 | 6 | / | / | / | / | /
CC(C)(C)N(Cc1ccccc1)C(=O)COC(=O)CSc1ccc([N+](=O)[O-])cc1 | / | / | -3 | 6 | 67* | / | 31* | 27 | 6 | 5
COC(=O)[C@]12C[C@H](CC(=O)N3CCCC3)C(=O)N(Cc3ccccc3)C1=C[C@H](C1CCCC1)O[C@@H]2C | / | / | / | -2 | 4 | / | / | / | / | /
O=C(c1sc(N2CCOCC2)nc1-c1ccccc1)N1CCCCC1 | 1 | 11 | 2 | -1 | -5 | 0 | / | / | / | /
CCOC(=O)c1ccc(Nc2cc(C)nc(-c3ccccc3O)n2)cc1 | 0 | 5 | 2 | 2 | 53* | 1 | 26* | 40 | 6 | 5
COc1ccc(N2CCN(C(=O)c3ccc(CNS(=O)(=O)c4ccc(C)cc4)cc3)CC2)cc1 | / | 7 | -2 | 5 | -11 | / | / | / | / | /
Cc1ccc(C(C)C)c(OCC(=O)Nc2ccccc2N2CCN(C)CC2)c1 | 0 | 3 | -2 | 18 | 32 | 1 | / | / | / | /
COC(=O)c1cccc(NC(=O)NC(=O)c2ccc(Cl)cc2)c1 | 0 | -11 | 4 | 3 | 9 | 2 | / | / | / | /
Cc1ccccc1CN1[C@@H](C)[C@H](c2ccccc2)Oc2cccc(N3CCCC3)c2S1(=O)=O | / | / | / | 1 | -40 | / | / | / | / | /
O=C(Nc1nc2ccccc2n1CCN1CCOCC1)c1cn(-c2ccccc2)nc1-c1ccccc1 | 0 | 6 | -2 | 32 | 54* | 1 | 31* | 50* | 16* | 14
COC(=O)c1ccc(NC(=O)CSc2nnnn2C2CCCCC2)cc1 | 1 | -14 | 5 | 19 | 65* | 1 | 12 | 2 | 1 | 7
COc1ccccc1C(C)NCC(=O)NC(=O)NCc1ccco1 (stereo not given) | / | / | -10 | 0 | 0 | / | / | / | / | /
